# TCR-CD3 inh = inhibitors of human TCR-CD3 interaction, primary screen, biochemical, fluorescence, TAMRA-labeled TCR probe; T-cell receptor (TCR); inhibition, % at 9.4 µM; 0.37% of 360,000 active;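 also: recombinant mutant TCR 2C K166C tagged with TAMRA read by polarization; 0% = receptor in buffer alone and 100% = receptor with positive control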
# ABHD4 inh = ABHD4 inhibitors, primary screen, biochemical, fluorescence polarization, mouse | 0.54% of 370,000 active | inhibition, % at 8.92 µM | purified mABHD4, FP-Rh probe fluorescence polarization;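 active = inhibition exceeding the mean over every tested compound plus 3 SD, cut at about 30% in these data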;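 also: 0% = plate median of compound wells and 100% = S159A mutant with DMSO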
# Target sequence (Q8VD66 whole entry, looked up): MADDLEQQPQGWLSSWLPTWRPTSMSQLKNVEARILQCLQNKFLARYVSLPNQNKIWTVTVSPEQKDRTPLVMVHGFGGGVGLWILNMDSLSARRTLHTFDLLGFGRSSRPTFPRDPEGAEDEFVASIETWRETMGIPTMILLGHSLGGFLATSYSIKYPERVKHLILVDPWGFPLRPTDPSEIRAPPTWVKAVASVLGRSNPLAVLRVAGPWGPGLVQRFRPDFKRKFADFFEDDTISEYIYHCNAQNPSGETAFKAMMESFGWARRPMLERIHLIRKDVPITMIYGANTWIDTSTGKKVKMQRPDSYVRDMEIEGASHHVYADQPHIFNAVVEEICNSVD
#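 Assay system: mouse ABHD4 enzyme, wild type / Also added: fluorescent activity-based probe FP-Rh / Doses: single nominal dose of 8.92 µM, 0.89% DMSO final / Timing: 45 min compound pre-incubation plus 60 min probe step, 25 °C / Signal: FP readout, ex 525 nm / em 598 nm / Control set: S159A mutant/DMSO as 100%, compound-well median as 0%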
# SIAE primary = human SIAE inhibitors, primary screen, biochemical, fluorescence polarization, FP-Rh probe, 1536-well HTS; SIAE FP-Rh probe binding; inhibition, % at 9.66 µM; 0.69% of 370,000 active; AID 1053197, 2014;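 active = inhibition above a cutoff: mean of compounds within the control limits plus 3 SD of those, cut at about 17% in these data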;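 also: 0% = plate median of compound wells and 100% = probe without SIAE protein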
# HTRA1 inh = HTRA1 serine protease inhibitors, primary screen, biochemical, fluorescence polarization, HTS. Q92743. recombinant HTRA1, FP-rhodamine activity-based probe. inhibition, % at 5.96 µM. 0.5% of 340,000 active. AID 504803, 2011; in the data active = inhibition above about 36%;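 also: 0% = enzyme with DMSO and 100% = wells lacking enzyme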
# PRMT1 FP inh = PRMT1 methyltransferase inhibitors, primary screen, biochemical, fluorescence polarization. recombinant PRMT1, activity-based probe fluorescence polarization. inhibition, % at 2.79 µM. 1.3% of 370,000 active;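 active = inhibition above about 21% made by adding two undisclosed values, limit read from the data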
# BSA TAMRA ctr = compounds interfering with TAMRA-BSA probe, counter-screen for TCR-CD3 interaction inhibitor project, biochemical, fluorescence, TAMRA-labeled BSA; TAMRA-labeled BSA probe fluorescence counterscreen; inhibition, % at 9.4 µM; shares compounds with TCR-CD3 inh; 10% of 1,200 active; in the data active = inhibition above about 23%;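 also: 0% = buffer low control and 100% = reference high control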
# TCR-CD3 conf = TCR-CD3 interaction inhibitors, retest, confirmation, biochemical, fluorescence, TAMRA-labeled TCR probe. inhibition, % at 9.4 µM. 48% of 1,200 active. shares compounds with TCR-CD3 inh. AID 652036, 2013. TAMRA-labeled TCR probe fluorescence binding assay
# Numbers without * were called inactive; . = not tested or not shown. Most compounds without a hit are left out; they make up all but 2.5% or so of the library. Rule as the data show it, unless noted: active = inhibition above about 19%; inactive = the rest.
SMILES,TCR-CD3 inh,ABHD4 inh,SIAE primary,HTRA1 inh,PRMT1 FP inh,BSA TAMRA ctr,TCR-CD3 conf
C[C@@H]1CN([C@H](C)CO)C(=O)c2cc(NC(=O)Nc3ccc(C(F)(F)F)cc3)ccc2O[C@H]1CN(C)S(=O)(=O)c1ccccc1,30*,-132,-174,-113,-1,-2,15
Cc1ccc(OCC(=O)c2c(N)n(C)c(=O)n(C)c2=O)c([N+](=O)[O-])n1,36*,13,9,6,6,1,26*
COC(=O)[C@]12C[C@H](CC(=O)NCC3CCCCC3)C(=O)N(Cc3ccc(Cl)cc3Cl)C1=C[C@H](C1CCCC1)O[C@@H]2C,.,-1,5,.,0,.,.
c1ccc2sc(-c3ccncc3)nc2c1,1,-1,0,7,-5,.,.
COc1ccc(/C(C)=N\NC(=O)c2ccco2)cc1,.,3,-2,.,3,.,.
CN1OC[C@@H]2CN(Cc3ccccc3)[C@H](c3cccc(-c4ccc(C#N)cc4)c3)C[C@@H]21,24*,3,-3,-37,3,1,5
COC(=O)[C@]12C[C@H](CC(=O)NCC34CC5CC(CC(C5)C3)C4)C(=O)N(Cc3ccco3)C1=C[C@H](COCc1ccccc1)O[C@@H]2C,.,7,1,.,5,.,.
Cc1cccc(/C=N/NC(=O)c2ccc3c(c2)OCCO3)c1O,19*,-14,1,11,6,-12,15
COc1ccc(C(=O)NNC(=O)c2ccc3ccccc3c2O)cc1,38*,6,14,4,0,-11,38*
Brc1cccc(Cn2ccc3ccc(-c4ccc5ccn(Cc6cccc(Br)c6)c5c4)cc32)c1,.,-6,-7,.,0,.,.
CCNc1nc(NC(C)C)nc(N(C#N)CC(=O)OC)n1,22*,-8,5,3,1,4,4
Cc1ccc(OCC(=O)Nc2ccc3c4c(cccc24)CC3)c(C)c1,6,-2,-2,-3,-4,.,.
O=C(CCc1ccccc1)NNC(=O)c1cc(Cl)ccc1O,24*,-5,0,16,6,49*,47*
NS(=O)(=O)c1cccc(NC(=O)COC(=O)c2cc(-c3ccc(Cl)cc3)nc3ccccc23)c1,81*,-123,-146,-121,-2,19,35*
CCCCCC(=O)NC(=S)NC1C2CC3CC(C2)CC1C3 (stereo unspecified),35*,6,-3,-15,0,2,29*
CCCNC(=O)C[C@H]1CC[C@H]2[C@@H](COc3ccc(NC(=O)c4cncs4)cc3C(=O)N2C)O1,.,18,2,.,3,.,.
CSc1nnc(C)c(/C=C/Nc2ccc(C)cc2)n1,1,2,10,-1,-3,.,.
Cc1oc2cc(O)ccc2c(=O)c1-c1nncn1-c1ccccc1,25*,25,4,3,52*,27*,23*
Cc1ccccc1NC(=O)CSc1n[nH]c(-c2ccco2)n1,-6,7,-6,4,0,.,.
O=C(CSc1ncnc2sc3c(c12)CCCC3)Nc1ccc(Oc2ccccc2)cc1,.,-11,2,.,-6,.,.
C#CCNC(=O)C[C@H]1C[C@@]2(C(=O)OC)C(=C[C@H](COCc3ccccc3)O[C@@H]2C)N(Cc2ccco2)C1=O,.,-1,4,.,-2,.,.
CC(C)CC1NC(=O)c2ccc(Cl)cc2-n2c1nc1cc(F)ccc1c2=O (stereo unspecified),170*,-10,0,.,0,5,-2
Nc1ccc2nc(-c3cccc(-c4nc5ccc(N)cc5[nH]4)n3)[nH]c2c1,24*,13,-3,5,2,-50,47*
Cc1cc(C)nc(SCC(=O)c2ccc(F)cc2)n1,0,1,3,0,-1,.,.
O=[N+]([O-])c1cc(-c2cnc3ccccc3n2)ccc1Cl,-2,0,-7,-5,2,.,.
SMILES,TCR-CD3 inh,ABHD4 inh,SIAE primary,HTRA1 inh,PRMT1 FP inh,BSA TAMRA ctr,TCR-CD3 conf
C[C@H](O)[C@@H]1CN2CCc3c([nH]c4cccc(-c5ccc6c(c5)OCO6)c34)[C@@H]2C[C@@H]1N(C)C(=O)c1ccco1,.,3,2,.,3,.,.
CCC[C@H]1[C@@H](OC(=O)NCc2ccc(OC)c(OC)c2)CC[C@@]23CCCN2C(=O)CCC[C@@H]13,.,5,7,.,2,.,.
O=C(N/N=C/c1cn(-c2ccccc2)nc1-c1cc2ccccc2o1)c1c[nH]c2ccccc12,25*,-61,-82,-94,1,11,16
CC(=O)CC[C@H]1CC[C@]2(CCCN(C(=O)c3ccno3)C2)O1,.,0,-10,.,1,.,.
Cc1ccc(O)c(-c2cc(C(=O)Nc3ccc(S(=O)(=O)Nc4nccc(C)n4)cc3)[nH]n2)c1,60*,-31,-27,-35,0,-8,32*
O=C(NNC(=O)C1CCN(S(=O)(=O)c2ccccc2)CC1)c1ccccc1O,47*,11,4,-2,2,6,40*
N#Cc1c(SCC(=O)Nc2nncs2)sc2c(O)cc(=O)[nH]c12,27*,3,-19,-9,46*,-13,9
CC1(C)CC2CC(C)(CN2S(=O)(=O)c2ccc(C(=O)Nc3ccc(S(=O)(=O)N4CCOCC4)cc3)cc2)C1 (stereo unspecified),41*,-48,-111,-75,1,23*,56*
O=C(N[C@H](Cc1ccccc1)C(=O)NCCN1CCOCC1)[C@H]1O[C@@H](n2ccc(=O)[nH]c2=O)[C@H](O)[C@@H]1O,7,1,-5,.,-2,.,.
Cc1cc(C(=O)N/N=C/c2c(CO)cnc(C)c2O)c2ccccc2n1,23*,5,-4,-4,-2,-13,10
COc1ccc2nc(N3C(=O)C(O)=C(C(=O)c4ccco4)C3c3ccccc3OC)sc2c1 (stereo unspecified),4,-17,-6,-10,0,.,.
COC(=O)[C@]12C[C@H](CC(=O)NCc3cccc4ccccc34)C(=O)N(CCC3=CCCCC3)C1=C[C@H](C(C)C)O[C@@H]2C1CC1,.,2,3,.,-2,.,.
COC(=O)C1CN(Cc2cn(Cc3ccc(Cl)cc3)nn2)CCS(=O)(=O)N1Cc1ccccc1 (stereo unspecified),.,4,1,.,1,.,.
CCOc1ccc(S(=O)(=O)NCCC(=O)NCCCSc2ccccc2)cc1,43*,-2,1,-12,0,-1,2
COc1cc([N+](=O)[O-])cc(/C=N/NC(=O)c2cccnc2)c1O,32*,21,5,6,0,-11,19*
COc1cc(/C=C(\C#N)c2nc3ccccc3s2)cc([N+](=O)[O-])c1O,-3,21,-29,30,2,.,.
O=C(Cc1ccccc1F)Nc1nnc(-c2cccnc2)s1,.,1,2,.,-1,.,.

# Screens deposited in PubChem BioAssay by The Scripps Research Institute Molecular Screening Center.
